# In ChEMBL document CHEMBL1155395, “Discovery of substituted biphenyl imidazoles as potent, bioavailable bombesin receptor subtype-3 agonists” (Bioorg Med Chem Lett, 2010):
# pEC50: −log10 of the molar value.
# Legend:
# [1] = molecular target: T1, Bombesin receptor subtype-3 (Homo sapiens, UniProt P32247); assay: Agonistic activity at human BRS3 expressed in HEK293AEO cells by aequorin bioluminescence assay; type: functional, cell-based
# T1 sequence (P32247 whole entry): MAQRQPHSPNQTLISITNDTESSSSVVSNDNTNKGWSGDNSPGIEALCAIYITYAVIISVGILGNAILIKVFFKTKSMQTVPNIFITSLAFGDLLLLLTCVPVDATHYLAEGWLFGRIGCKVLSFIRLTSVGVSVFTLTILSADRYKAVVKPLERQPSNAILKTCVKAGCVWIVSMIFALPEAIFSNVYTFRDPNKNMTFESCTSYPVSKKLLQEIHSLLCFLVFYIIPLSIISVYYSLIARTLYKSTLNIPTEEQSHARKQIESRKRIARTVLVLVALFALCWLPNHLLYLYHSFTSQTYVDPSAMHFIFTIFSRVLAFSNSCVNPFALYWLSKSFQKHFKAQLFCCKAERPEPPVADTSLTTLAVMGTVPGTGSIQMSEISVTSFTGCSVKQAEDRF
# [2] = molecular target: T2, Bombesin receptor subtype-3 (Homo sapiens) (UniProt P32247); assay: Agonistic activity at human BRS3 expressed in HEK293AEO at 10 uM cells by aequorin bioluminescence assay relative to dY peptide; type: functional, cell-based
# T2 sequence (whole entry): T1 sequence (P32247 whole entry)
# [3] = molecular target: T3, Bombesin receptor subtype-3 (Mus musculus, UniProt O54798); assay: Agonistic activity at mouse BRS3 expressed in HEK293AEO cells by aequorin bioluminescence assay; type: functional, cell-based
# T3 sequence (O54798 whole entry): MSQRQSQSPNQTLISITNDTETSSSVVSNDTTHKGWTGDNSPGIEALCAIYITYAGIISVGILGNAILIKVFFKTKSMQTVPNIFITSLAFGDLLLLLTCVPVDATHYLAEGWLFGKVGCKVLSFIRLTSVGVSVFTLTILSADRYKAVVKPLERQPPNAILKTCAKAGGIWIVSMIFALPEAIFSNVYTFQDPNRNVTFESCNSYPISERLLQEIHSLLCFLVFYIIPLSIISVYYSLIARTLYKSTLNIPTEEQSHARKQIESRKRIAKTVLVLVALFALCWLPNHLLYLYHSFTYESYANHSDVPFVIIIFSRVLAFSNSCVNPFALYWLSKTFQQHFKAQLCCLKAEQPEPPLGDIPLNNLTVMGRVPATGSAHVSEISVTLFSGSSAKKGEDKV
# [4] = molecular target: T4, Bombesin receptor subtype-3 (Mus musculus) (UniProt O54798); assay: Agonistic activity at mouse BRS3 expressed in HEK293AEO cells at 10 uM by aequorin bioluminescence assay relative to dY peptide; type: functional, cell-based
# T4 sequence (whole entry): T3 sequence (O54798 whole entry)
# [5] = Oral bioavailability in Sprague-Dawley rat at 4 mg/kg; type: ADME, organism-based; conditions: in vivo
# Method in brief: (§1)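 Sprague-Dawley rats given compound as solution in EtOH/PEG400/water (10:40:50), 1 mg/kg iv and 4 mg/kg po; clearance, steady-state volume of distribution, half-life, oral bioavailability and dose-normalised AUC derived.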
# [6] = Clearance in Sprague-Dawley rat at 1 mg/kg, iv and 4 mg/kg, po; type: ADME, organism-based; conditions: in vivo; method in brief: as §1
# [7] = Volume of distribution at steady state in Sprague-Dawley rat at 1 mg/kg, iv and 4 mg/kg, po; type: ADME, organism-based; conditions: in vivo, read-out: Vdss; method in brief: as §1
# [8] = Half life in Sprague-Dawley rat at 1 mg/kg, iv and 4 mg/kg, po; type: ADME, organism-based; conditions: in vivo; method in brief: as §1
SMILES,pEC50 [1],Activity [2] [%],pEC50 [3],Activity [4] [%],bioavailability [5] [%],clearance [6] [mL/min/kg],Vd [7] [L/kg],half-life [8] [h]
Cc1ccc(Cc2cnc(CCc3ccc(-c4ccccc4C(=O)O)cc3)[nH]2)cc1,5.57,88,6.79,120,,,,
Cc1cccc(Cc2cnc(CCc3ccc(-c4ccccc4C(=O)O)cc3)[nH]2)c1,5.37,87,7.12,89,,,,
COc1ccc(Cc2cnc(CCc3ccc(-c4ccccc4C(=O)O)cc3)[nH]2)cc1,5.27,44,6.29,88,,,,
CC(C)(C)CCc1cnc(CCc2ccc(-c3ccccc3C(=O)O)cc2)[nH]1,7.41,102,8.21,99,,,,
O=C(O)c1ccccc1-c1ccc(CCc2ncc(CC3CCCCC3)[nH]2)cc1,7.39,104,8.14,102,,,,
CCCCc1cnc(C(CCC)Cc2ccc(-c3ccccc3C(=O)O)cc2)[nH]1 (stereo not drawn),5.93,96,6.78,102,,,,
CCCCc1cnc(C(CCCC)Cc2ccc(-c3ccccc3C(=O)O)cc2)[nH]1 (stereo not drawn),5.58,66,6.28,96,,,,
CCCCc1cnc(CCc2ccc(-c3ccccc3C(=O)O)cc2)[nH]1,5.57,78,7.03,116,16,1.3,0.1,1.56
O=C(O)c1ccccc1-c1ccc(CCc2ncc(Cc3cccc(Cl)c3)[nH]2)cc1,6.08,91,7.51,98,,,,
CC(C)(C)c1cnc(CCc2ccc(-c3ccccc3C(=O)O)cc2)[nH]1,5.36,45,5.56,108,,,,
O=C(O)c1ccccc1-c1ccc(CCc2ncc(Cc3ccccc3)[nH]2)cc1,6.69,109,7.96,111,,,,
Cc1ccccc1Cc1cnc(CCc2ccc(-c3ccccc3C(=O)O)cc2)[nH]1,6.90,93,8.03,106,,,,
O=C(O)c1ccccc1-c1ccc(CCc2ncc(CC3CCCC3)[nH]2)cc1,6.88,102,8.10,94,,,,
O=C(O)c1ccccc1-c1ccc(CCc2ncc(CC3CCCCCC3)[nH]2)cc1,7.06,106,8.24,102,,,,
CCCCc1cnc(C(Cc2ccc(-c3ccccc3C(=O)O)cc2)C(C)C)[nH]1 (stereo not drawn),5.34,60,5.65,87,,,,
CCCCc1cnc(/C=C/c2ccc(-c3ccccc3C(=O)O)cc2)[nH]1,5.36,8,5.00,39,,,,
O=C(O)c1ccccc1-c1ccc(CCc2ncc(Cc3ccccc3F)[nH]2)cc1,6.75,108,8.02,121,,,,
N#Cc1ccccc1Cc1cnc(CCc2ccc(-c3ccccc3C(=O)O)cc2)[nH]1,5.26,51,6.19,139,,,,
O=C(O)c1ccccc1-c1ccc(CCc2ncc(Cc3cccc(F)c3)[nH]2)cc1,6.80,107,8.10,108,,,,
CC(C)CCc1cnc(CCc2ccc(-c3ccccc3C(=O)O)cc2)[nH]1,6.92,112,8.00,111,,,,
CCC(C)(CC)Cc1cnc(CCc2ccc(-c3ccccc3C(=O)O)cc2)[nH]1,7.12,97,7.52,116,,,,

SMILES,pEC50 [1],Activity [2] [%],pEC50 [3],Activity [4] [%],bioavailability [5] [%],clearance [6] [mL/min/kg],Vd [7] [L/kg],half-life [8] [h]
COc1ccccc1Cc1cnc(CCc2ccc(-c3ccccc3C(=O)O)cc2)[nH]1,5.76,88,6.79,101,,,,
O=C(O)c1ccccc1-c1ccc(CCc2ncc(Cc3cccc(F)c3F)[nH]2)cc1,7.06,104,8.10,110,,,,
O=C(O)c1ccccc1-c1ccc(CCc2ncc(Cc3ccc(F)cc3)[nH]2)cc1,5.80,84,7.30,104,,,,
O=C(O)c1ccccc1-c1ccc(CCc2ncc(CC3CC3)[nH]2)cc1,6.00,96,7.14,144,,,,
O=C(O)c1ccccc1-c1ccc(CCc2ncc(Cc3ccccc3Cl)[nH]2)cc1,6.53,100,7.66,109,,,,
CCC(C)(C)Cc1c[nH]c(CCc2ccc(-c3ccccc3C(=O)O)cc2)n1,7.60,101,8.02,94,,,,
N#Cc1ccc(Cc2cnc(CCc3ccc(-c4ccccc4C(=O)O)cc3)[nH]2)cc1,5.23,25,6.14,85,,,,
COc1cccc(Cc2cnc(CCc3ccc(-c4ccccc4C(=O)O)cc3)[nH]2)c1,5.38,73,7.10,80,,,,
O=C(O)c1ccccc1-c1ccc(CCc2nc(-c3ccccc3)c[nH]2)cc1,5.31,,6.06,,,,,
N#Cc1cccc(Cc2cnc(CCc3ccc(-c4ccccc4C(=O)O)cc3)[nH]2)c1,6.09,95,7.70,102,,,,
CCCCc1cnc(C(CC)Cc2ccc(-c3ccccc3C(=O)O)cc2)[nH]1 (stereo not drawn),5.57,76,6.47,104,,,,
CCCCc1cnc(Cc2ccc(-c3ccccc3C(=O)O)cc2)[nH]1,< 5.00,0,< 5.00,0,,,,
O=C(O)c1ccccc1-c1ccc(CCc2ncc(CCC3CCCCC3)[nH]2)cc1,6.19,94,7.48,101,,,,
O=C(O)c1ccccc1-c1ccc(CCc2ncc(CCc3ccccc3)[nH]2)cc1,5.88,86,6.76,89,,,,
CCCCc1cnc(C(C)Cc2ccc(-c3ccccc3C(=O)O)cc2)[nH]1 (stereo not drawn),5.56,79,6.74,110,,,,
O=C(O)c1ccccc1-c1ccc(CCc2ncc(CC3CCOCC3)[nH]2)cc1,6.47,96,7.64,106,,,,
O=C(O)c1ccccc1-c1ccc(CCc2ncc(C3CCCCC3)[nH]2)cc1,6.43,102,7.83,116,,,,
O=C(O)c1ccccc1-c1ccc(CCc2ncc(Cc3ccc(Cl)cc3)[nH]2)cc1,5.64,89,6.99,105,,,,
O=C(O)c1ccccc1-c1ccc(CCc2ncc(-c3ccccc3)[nH]2)cc1,,30,,101,,,,
CCCCc1cnc(CCCc2ccc(-c3ccccc3C(=O)O)cc2)[nH]1,5.25,54,6.42,101,,,,
O=C(O)c1ccccc1-c1ccc(CCc2ncc(CC3CCC3)[nH]2)cc1,6.23,105,8.15,99,,,,
